# pIC50: −log10 of the molar value. Calls of active or inactive are those of the source. The calls are words filed in the database; no cut-off is given here.
# Assays:
# [1] = tested on: Mus musculus; assay: Antitumor activity against mouse Ehrlich Ascites tumor xenografted in ip dosed Swiss albino mouse assessed as tumor growth administered for 9 days; assay type: functional, organism-based
# [2] = tested on: SW-620; assay: Cytotoxicity against human SW620 cells assessed as cell growth after 48 hrs by sulforhodamine B assay; assay type: functional, cell-based; conditions: Homo sapiens, SW-620, 48 h
# Summary of the method: (§1)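 Log-phase cells seeded at 10^4/well and allowed to attach for 24 h at 37 °C, 5% CO2. Exposed for 48 h to 0.1–100 (1:10 serial dilutions), four replicate wells per condition. Fixed with cold 50% TCA for 1 h at 4 °C, stained with sulforhodamine B, dye dissolved in Tris, OD read at 540 nm. Blank-subtracted growth expressed relative to untreated cells (100%); IC50 reported.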
# [3] = Antitumor activity against mouse Ehrlich Ascites tumor xenografted in Swiss albino mouse assessed as tumor growth inhibition at 100 mg/kg, ip administered for 9 days measured on day 13; assay type: functional; conditions: route intraperitoneal, read-out: GI
# [4] = tested on: SW-620; assay: Induction of apoptosis in human SW620 cells assessed as DNA fragmentation at 50 uM after 24 hrs by gel electrophoresis; assay type: functional, cell-based
# Summary of the method: (§2)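 SW-620 cells (2 × 10^6 per 60 mm plate) treated for 24 h at 10, 50 or 100. Pellets lysed in 10 mM EDTA, 50 mM Tris pH 8.0, 0.5% SDS and proteinase K 0.5 mg/mL at 50 °C for 1 h. DNA heated briefly to 70 °C and run on 1.5% agarose at 50 V for 2–3 h. Untreated cells served as control; camptothecin as positive control.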
# [5] = Antitumor activity against mouse Ehrlich Ascites tumor xenografted in Swiss albino mouse assessed as decrease in tumor weight at 25 mg/kg, ip administered for 9 days (reference value: 1708+/-51.07 mg); assay type: functional; conditions: route intraperitoneal
# [6] = tested on: Ehrlich; assay: Antitumor activity against mouse EAC cells transplanted in Swiss albino mouse assessed as decrease in tumor cells in ascetic fluid at 10 mg/kg, ip administered for 9 days (reference value: 4.57+/-0.39 mL); assay type: functional, organism-based; parameters: dose 10 mg/kg
# Summary of the method: (§3)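 EAC ascites model: mice of the same sex, 20 ± 3 g, injected intraperitoneally with 1 × 10^7 cells from a donor bearing 8–10 day old ascites tumor (day 0). Randomised the next day, 7 per test group and 10 controls. Doses were suspended in 1% gum acacia and given i.p. for nine consecutive days; controls received saline 0.2 mL i.p. On day 12, ascitic fluid volume and tumor cell count were measured, and % inhibition was calculated from cell number versus control.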
# [7] = Antitumor activity against mouse EAC cells transplanted in Swiss albino mouse assessed as tumor growth inhibition at 10 mg/kg, ip administered for 9 days (reference value: 4.57+/-0.39 mL); assay type: functional; conditions: Ehrlich, 216 h, route intraperitoneal, read-out: GI; summary of the method: as §3
# [8] = tested on: SW-620; assay: Cell cycle arrest in human SW620 cells assessed as increase in sub-G1 DNA content at 10 uM after 24 hrs using propidium iodide staining by flow cytometry (reference value: 3.45%); assay type: functional
# [9] = Antitumor activity against mouse EAC cells transplanted in Swiss albino mouse assessed as decrease in astic fluid volume at 25 mg/kg, ip administered for 9 days (reference value: 4.57+/-0.39 mL); assay type: functional, Ehrlich; conditions: route intraperitoneal
# [10] = tested on: Mus musculus; assay: Toxicity in ip dosed Swiss albino mouse transplanted with mouse EAC cells assessed as mortality administered for 9 days; assay type: organism-based, Ehrlich; conditions: in vivo, 216 h; summary of the method: as §3
# [11] = Antitumor activity against mouse EAC cells transplanted in Swiss albino mouse assessed as tumor growth inhibition at 25 mg/kg, ip administered for 9 days (reference value: 4.57+/-0.39 mL); assay type: functional; conditions: Ehrlich, 216 h, route intraperitoneal, read-out: GI
# [12] = Antitumor activity against mouse EAC cells transplanted in Swiss albino mouse assessed as decrease in astic fluid volume at 10 mg/kg, ip administered for 9 days (reference value: 4.57+/-0.39 mL); assay type: functional, Ehrlich; conditions: route intraperitoneal; summary of the method: as §3
# [13] = tested on: SW-620; assay: Induction of apoptosis in human SW620 cells assessed as blockage of G1-phase at 50 uM after 24 hrs using propidium iodide staining by flow cytometry; assay type: functional, cell-based
# [14] = Antitumor activity against mouse EAC cells transplanted in Swiss albino mouse assessed as decrease in astic fluid volume at 50 mg/kg, ip administered for 9 days (reference value: 4.57+/-0.39 mL); assay type: functional, Ehrlich; conditions: route intraperitoneal
# [15] = tested on: PC-3; assay: Cytotoxicity against human PC3 cells assessed as cell growth after 48 hrs by sulforhodamine B assay; assay type: functional, cell-based; conditions: Homo sapiens, PC-3, 48 h; summary of the method: as §1
# [16] = tested on: Ehrlich; assay: Antitumor activity against mouse EAC cells transplanted in ip dosed Swiss albino mouse assessed as tumor growth inhibition administered for 9 days; assay type: functional, organism-based; summary of the method: as §3
# [17] = tested on: Ehrlich; assay: Antitumor activity against mouse EAC cells transplanted in Swiss albino mouse assessed as decrease in tumor cells in ascetic fluid at 50 mg/kg, ip administered for 9 days (reference value: 4.57+/-0.39 mL); assay type: functional, organism-based; parameters: dose 50 mg/kg
# [18] = tested on: Mus musculus; assay: Toxicity in Swiss albino mouse transplanted with EAC cells assessed as mortality at 200 mg/kg, ip administered for 9 days measured on day 3rd; assay type: organism-based, Ehrlich; parameters: dose 200 mg/kg, route intraperitoneal; conditions: in vivo, 216 h; summary of the method: as §3
# [19] = Antitumor activity against mouse EAC cells transplanted in Swiss albino mouse assessed as tumor growth inhibition at 50 mg/kg, ip administered for 9 days (reference value: 4.57+/-0.39 mL); assay type: functional; conditions: Ehrlich, 216 h, route intraperitoneal, read-out: GI
# [20] = Antitumor activity against mouse EAC cells transplanted in Swiss albino mouse assessed as tumor growth inhibition at 100 mg/kg, ip administered for 9 days (reference value: 4.57+/-0.39 mL); assay type: functional; conditions: Ehrlich, 216 h, route intraperitoneal, read-out: GI
# [21] = Antitumor activity against mouse EAC cells transplanted in Swiss albino mouse assessed as decrease in astic fluid volume at 100 mg/kg, ip administered for 9 days (reference value: 4.57+/-0.39 mL); assay type: functional, Ehrlich; conditions: route intraperitoneal
# [22] = tested on: Ehrlich; assay: Antitumor activity against mouse EAC cells transplanted in Swiss albino mouse assessed as decrease in tumor cells in ascetic fluid at 25 mg/kg, ip administered for 9 days (reference value: 4.57+/-0.39 mL); assay type: functional, organism-based; parameters: dose 25 mg/kg
# [23] = tested on: Ehrlich; assay: Antitumor activity against mouse EAC cells transplanted in Swiss albino mouse assessed as decrease in tumor cells in ascetic fluid at 100 mg/kg, ip administered for 9 days (reference value: 4.57+/-0.39 mL); assay type: functional, organism-based; parameters: dose 100 mg/kg
# [24] = Antitumor activity against mouse Ehrlich Ascites tumor xenografted in Swiss albino mouse assessed as tumor growth inhibition at 10 mg/kg, ip administered for 9 days measured on day 13; assay type: functional; conditions: route intraperitoneal, read-out: GI
# [25] = Antitumor activity against mouse Ehrlich Ascites tumor xenografted in Swiss albino mouse assessed as tumor growth inhibition at 50 mg/kg, ip administered for 9 days measured on day 13; assay type: functional; conditions: route intraperitoneal, read-out: GI
# [26] = tested on: SW-620; assay: Induction of apoptosis in human SW620 cells assessed as DNA fragmentation at 100 uM after 24 hrs by gel electrophoresis; assay type: functional, cell-based; summary of the method: as §2
# [27] = Antitumor activity against mouse Ehrlich Ascites tumor xenografted in Swiss albino mouse assessed as decrease in tumor weight at 10 mg/kg, ip administered for 9 days (reference value: 1708+/-51.07 mg); assay type: functional; conditions: route intraperitoneal
# [28] = tested on: SW-620; assay: Cell cycle arrest in human SW620 cells assessed as increase in sub-G1 DNA content at 50 uM after 24 hrs using propidium iodide staining by flow cytometry (reference value: 3.45%); assay type: functional
# [29] = Antitumor activity against mouse Ehrlich Ascites tumor xenografted in Swiss albino mouse assessed as decrease in tumor weight at 100 mg/kg, ip administered for 9 days (reference value: 1708+/-51.07 mg); assay type: functional; conditions: route intraperitoneal
# [30] = Antitumor activity against mouse Ehrlich Ascites tumor xenografted in Swiss albino mouse assessed as tumor growth inhibition at 25 mg/kg, ip administered for 9 days measured on day 13; assay type: functional; conditions: route intraperitoneal, read-out: GI
# [31] = Antitumor activity against mouse Ehrlich Ascites tumor xenografted in Swiss albino mouse assessed as decrease in tumor weight at 50 mg/kg, ip administered for 9 days (reference value: 1708+/-51.07 mg); assay type: functional; conditions: route intraperitoneal
# [32] = tested on: Mus musculus; assay: Toxicity in Swiss albino mouse model of Ehrlich Ascites tumor assessed as mortality at 200 mg/kg, ip administered for 9 days measured on third day; assay type: organism-based; parameters: dose 200 mg/kg, route intraperitoneal; conditions: in vivo, 216 h
# [33] = target: Transcription factor p65 (Homo sapiens) (UniProt Q04206); assay: Inhibition of NF-kappaB p65 subunit transcriptional activity in human SW620 cells at 5 uM by Western blot analysis; assay type: cell-based; conditions: SW-620
# Summary of the method: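 SW-620 cells (5 × 10^6) exposed to 5 for the indicated times. Washed in ice-cold PBS, lysed in Hepes pH 7.9 buffer with KCl, EDTA, EGTA, DTT, PMSF, NaF, vanadate and protease inhibitors, then NP-40 0.5%. Cytosol taken after 8000 × g. Nuclear fraction extracted with 20% glycerol and 0.4 M KCl on ice for 30 min, spun at 13,000 × g. NF-κB assessed by western blot.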
# [34] = tested on: SW-620; assay: Cell cycle arrest in human SW620 cells assessed as increase in sub-G1 DNA content at 1 uM after 24 hrs using propidium iodide staining by flow cytometry (reference value: 3.45%); assay type: functional
# [35] = tested on: DU-145; assay: Cytotoxicity against human DU145 cells assessed as cell growth after 48 hrs by sulforhodamine B assay; assay type: functional, cell-based; conditions: Homo sapiens, DU-145, 48 h; summary of the method: as §1
# [36] = Partition coefficient, log P of the compound; assay type: physicochemical; conditions: octanol/water
# [37] = tested on: SW-620; assay: Cell cycle arrest in human SW620 cells assessed as increase in sub-G1 DNA content at 5 uM after 24 hrs using propidium iodide staining by flow cytometry (reference value: 3.45%); assay type: functional
# Sequence of Transcription factor p65 (Homo sapiens) (Q04206 whole entry): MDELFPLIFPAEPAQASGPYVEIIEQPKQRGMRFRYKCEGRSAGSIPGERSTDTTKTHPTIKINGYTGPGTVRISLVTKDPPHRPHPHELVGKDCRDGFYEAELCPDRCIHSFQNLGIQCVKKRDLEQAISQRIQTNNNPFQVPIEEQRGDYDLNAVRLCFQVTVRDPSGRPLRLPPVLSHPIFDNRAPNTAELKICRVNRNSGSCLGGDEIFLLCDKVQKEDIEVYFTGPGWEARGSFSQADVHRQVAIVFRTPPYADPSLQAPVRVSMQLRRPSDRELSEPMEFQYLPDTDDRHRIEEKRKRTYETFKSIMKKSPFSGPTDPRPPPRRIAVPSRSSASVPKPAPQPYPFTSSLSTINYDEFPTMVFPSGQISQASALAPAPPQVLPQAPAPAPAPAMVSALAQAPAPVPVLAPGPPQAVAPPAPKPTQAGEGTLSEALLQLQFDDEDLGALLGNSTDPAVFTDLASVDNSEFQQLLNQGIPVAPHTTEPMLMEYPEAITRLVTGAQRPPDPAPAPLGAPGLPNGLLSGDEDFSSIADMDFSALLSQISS
structure (smiles),measurement,setting,value
C[C@H]1CC[C@@H]2[C@@H](OC(=O)[C@]23CC(c2c4ccccc4cc4ccccc24)=NO3)[C@]2(C)C(=O)C=C[C@@]12O,growth inhibition (GI),[1],Dose-dependent effect
same,pIC50,[2],5.37
same,inhibition in vivo at 100 mg/kg,[3],35.1%
same,Activity,[4],Active
same,Activity,[5],1445.71 mg
same,Activity,[6],Active
same,inhibition in vivo at 10 mg/kg,[7],7.74%
same,Activity,[8],33.2%
same,Activity,[9],3.62 mL
same,Activity,[10],Toxic
same,inhibition in vivo at 25 mg/kg,[11],19.2%
same,Activity,[12],4.07 mL
same,Activity,[13],Active
same,Activity,[14],2.85 mL
same,pIC50,[15],5.31
same,growth inhibition (GI),[16],Dose-dependent effect
same,Activity,[17],Active
same,Activity,[18],Toxic
same,inhibition in vivo at 50 mg/kg,[19],27.2%
same,inhibition in vivo at 100 mg/kg,[20],60.5%
same,Activity,[21],2.07 mL
same,Activity,[22],Active
same,Activity,[23],Active
same,inhibition in vivo at 10 mg/kg,[24],9.44%
same,inhibition in vivo at 50 mg/kg,[25],22%
same,Activity,[26],Active
same,Activity,[27],1547.14 mg
same,Activity,[28],55%
same,Activity,[29],1108.57 mg
same,inhibition in vivo at 25 mg/kg,[30],15.4%
same,Activity,[31],1332.14 mg
same,Activity,[32],Toxic
same,inhibition,[33],Active
same,Activity,[34],6.58%
same,pIC50,[35],5.34
same,logP,[36],3.71
same,Activity,[37],33.09%

# From ChEMBL document CHEMBL1806428, “Design and synthesis of spiro derivatives of parthenin as novel anti-cancer agents” (Eur J Med Chem, 2011)
